PKD1 kinase inh: blocks activity of human protein kinase D1; PKD1 kinase fluorescence polarization assay; inhibition, % (concentration not given with the values); 200,000 tested, 0.056% active; AID 797; in the data active = inhibition above about 50%
m-calpain inh: calpain II (pig) inhibition. purified calpain II, fluorogenic peptide substrate, 30 min. inhibition, % at 16 µM. 220,000 tested, 0.37% active;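 active = inhibition above about 50%, limit read from the data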
KCC2 mod: modulators of human KCC2 chloride dependent transport | Q9H2X9 | KCC2 cells, thallium flux FluoZin-2 fluorescence | B-score of Tl+ flux slope (higher = more flux/activation; lower = inhibition) at 10 µM | 190,000 tested, 2.2% active;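 active = thallium flux slope and its plate-corrected score both differing from the plate sample mean at a set confidence after two filtering rounds, in either direction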;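 also: slope of fluorescence scaled to starting intensity during 10 to 20 s after thallium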
ROMK mod: modulators of human ROMK potassium channel; P48048; Tet-inducible ROMK, thallium flux fluorescence; actives lie on both sides; B-score at 10 µM; 130,000 tested, 2% active;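 active = signal ratio slope over the read window, or its plate-corrected B-score, at least 3 SD from the plate mean, either direction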;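 also: B-score of the F/F0 ratio slope over 7 to 12 s after thallium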
Target sequence (P48048 whole entry, looked up): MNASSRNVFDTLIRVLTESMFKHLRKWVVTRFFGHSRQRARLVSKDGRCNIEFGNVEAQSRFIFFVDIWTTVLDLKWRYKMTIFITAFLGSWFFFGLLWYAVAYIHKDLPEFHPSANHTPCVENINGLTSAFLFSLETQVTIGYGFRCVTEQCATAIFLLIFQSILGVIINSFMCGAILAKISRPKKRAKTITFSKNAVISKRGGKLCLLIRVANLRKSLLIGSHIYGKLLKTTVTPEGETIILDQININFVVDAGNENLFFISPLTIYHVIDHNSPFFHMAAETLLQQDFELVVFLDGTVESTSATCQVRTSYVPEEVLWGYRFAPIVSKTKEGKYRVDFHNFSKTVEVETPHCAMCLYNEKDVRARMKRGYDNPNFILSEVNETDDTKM
Mdm2 ligase inh: Mdm2 E3 ligase (human) inhibition. AID 1230. Q00987. 210,000 tested, 0.11% active. signal enhancement, % at 5 µM. cell-based MDM2 ubiquitination luciferase reporter, 2 h; 0 = plate control, 100 = twice control, blank-subtracted;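 active = signal enhancement of 30% or more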;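 also: luminescence tracks abundance of the self-degrading MDM2-luciferase fusion protein; higher signal means inhibition of MDM2 E3 ligase activity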
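Timing – 2 h compound exposure at 37 °C · Assay system – mammalian cells stably expressing self-ubiquitinating, self-degrading MDM2 E3–luciferase fusion · Amount – 2000 cells seeded into each well · Measure – % luminescence enhancement versus blank-corrected plate control mean · Measured by – SteadyLite luminescence, 15 min reagent step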
Arbovirus inh: antivirals against arbovirus infection; arbovirus infection cell-based antiviral screen; inhibition, % at 10 µM; 200,000 tested, 0.37% active; AID 1251; in the data active = inhibition above about 30%
ROMK retest: human ROMK channel modulation, retest confirmation. shares compounds with ROMK mod. ROMK thallium flux, fluorescence ratio; active compounds read low. normalized thallium flux (F/F0 slope) at 10 µM. 3,000 tested, 54% active;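 active = Flux at 10 µM at least 3 SD below or above vehicle control mean in one or both replicates; inconclusive = no clear call, values can overlap the other calls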
An asterisk follows results filed as active; ? = inconclusive; . = no result shown. The list is not random: actives were taken first. Their share in the collection is about 3.7%.

SMILES | PKD1 kinase inh | m-calpain inh | KCC2 mod | ROMK mod | Mdm2 ligase inh | Arbovirus inh | ROMK retest
O=C(Cc1ccccc1)c1nnc(-c2ccccc2)o1 | -2 | 10 | 1.3 | -0.46 | -21 | -1 | .
CCCCC(CC)C(=O)Nc1ccc(C)c(O)c1 (stereo unspecified) | 4 | -10 | -0.46 | 1.1 | -3 | -2 | .
COc1cc(C(=O)OCC(=O)c2c(N)n(C)c(=O)n(C)c2=O)ccc1OCCC(C)C | -6 | 7 | 0.14 | 0.99 | 4 | -4 | .
O=C(CSc1nnnn1Cc1ccccc1)Nc1ccc2c(c1)OCO2 | -12 | -31 | -1.2 | . | -1 | -8 | .
O=[N+]([O-])c1cc(S(=O)(=O)N2CCCCCC2)ccc1Cl | -9 | 18 | 0.053 | -3.9* | -9 | -1 | 0.064*
CC(C)CN=C(NS(=O)(=O)c1ccccc1)C(Cl)(Cl)Cl | -6 | -1 | 1.2 | . | -20 | -48 | 0.05*
OC1(c2ccc(Cl)c(Cl)c2)C[n+]2ccccc2N1Cc1ccccc1 (stereo unspecified) | . | -43 | 1.1 | -4* | 3 | . | 0.058*
CCc1cccc(CC)c1NC(=O)CN1C2CCCC1CC(NC(=O)Nc1cccc(OC)c1)C2 (stereo unspecified) | -4 | 42 | 0.46 | -4* | -10 | -13 | ?
CCOC(=O)C1=C(C)N(CC(C)C)C(=O)/C1=C\c1ccc(OCC(=O)Nc2ccccc2)cc1 | -6 | 12 | 0.48 | 0.51 | -13 | 0 | .
CCNC(=S)Nc1cc(OCC)c(NC(=O)c2cccs2)cc1OCC | -9 | -120 | 0.43 | . | 1 | -6 | .
Cc1ccc(NC(=O)Nc2ccc(F)cc2)cc1Cl | 5 | 20 | -0.074 | -0.18 | -3 | 12 | .
COc1nccc(-c2ccc(F)cc2)c1C#N | -7 | -29 | 0.012 | 0.032 | -3 | -5 | .
Cc1ccc(C(=O)NC(C)C(c2cccs2)N2CCCC2)s1 (stereo unspecified) | -2 | -5 | -0.18 | -3.6* | -91 | 4 | 0.072
Cc1ccc(CN=Cc2[nH]c3ccc(Br)c(Cl)c3c2O)cc1 | -9 | -64 | -3.3 | -3.2* | -2 | -7 | 0.045*
CCOc1cccc2sc(N(CCCN(C)C)C(=O)Cc3ccccc3)nc12 | -6 | 8 | 0.22 | -3.2* | -9 | -9 | 0.057*
COc1ccc(OC)c(C2C(C#N)=C(N)Oc3cc(N)ccc32)c1 (stereo unspecified) | 2 | -32 | -1.4 | . | -10 | -3 | .
Clc1ccc(Cl)c(OCCCCNCc2ccccc2)c1 | -4 | -14 | -2.1 | -3.2* | 0 | -37 | 0.066*
COc1ccc(Cl)cc1NC(=S)NNC(=O)C1(C)CC1(Cl)Cl (stereo unspecified) | -7 | 15 | -0.45 | -1.3 | -14 | 6 | .
O=C(C1CCN(Cc2ccccc2)CC1)N1CCCC1 | 2 | 6 | 0.5 | . | -39 | 1 | 0.074
Cc1nnc2sc(SCc3ccccc3)nn2c1=O | -11 | 15 | -0.023 | . | -7 | 16 | .
COc1cc(/C=C(\C#N)C(=O)NCC2CCCO2)c([N+](=O)[O-])cc1OC (stereo unspecified) | -7 | -18 | . | . | -22 | -4 | .
CCc1ccc(N2C(=O)Nc3ccccc3C2(O)C(=O)N2CCN(c3ccccn3)CC2)cc1 (stereo unspecified) | -4 | -2 | 1.4 | 0.51 | -6 | 12 | .
O=C(NCc1ccccc1)N1CCC(n2cnc3cc(F)ccc32)CC1 | 8 | 25 | 0.08 | . | 17 | -1 | 0.069*
COC(=O)NC1(C(=O)O)CCCC1 | . | -20 | 0.41 | . | -9 | . | .
O=C(N1CCN(c2ccccn2)CC1)N1c2ccccc2Sc2ccccc21 | -12 | 48 | 0.037 | 3.3* | 3 | -26 | 0.09
SMILES | PKD1 kinase inh | m-calpain inh | KCC2 mod | ROMK mod | Mdm2 ligase inh | Arbovirus inh | ROMK retest
N#Cc1cnc(NOCc2ccc(Cl)cc2)nc1 | 7 | -20 | -0.036 | -9.5* | 1 | 27 | 0.074
N#C/C(=C\c1cccc([N+](=O)[O-])c1)C(=O)NCC1CCCO1 (stereo unspecified) | 7 | 33 | -1.2 | -11* | -2 | -4 | 0.042*
CC(=O)c1c(C)[nH]c(-c2ccccc2)c1C | 1 | 2 | -0.31 | . | -6 | -11 | .
CCOC(=O)C(CC)Sc1nnc(COc2ccc(C)cc2)n1-c1ccccc1 (stereo unspecified) | -3 | -1 | -2.4 | -4.5* | -8 | 3 | 0.066*
COc1ccc(C(=O)NN/C(=N/S(=O)(=O)c2ccc(C)cc2)c2ccccc2)cc1 | . | -7 | -1.7 | . | -27 | . | .
O=C1CCC/C(=N/NC(=O)c2sc3ccccc3c2Cl)C1 | . | -17 | -0.51 | . | . | . | .
Cc1ccc(Cn2c(=N)n(CC(O)COc3ccccc3)c3ccccc32)cc1 (stereo unspecified) | 10 | 8 | 0.18 | -4.1* | -17 | -33 | 0.049*
CC1CCC(C(C)C)C(OC(=O)C[n+]2cc(-c3ccc(Cl)cc3)n3c2CCCCC3)C1 (stereo unspecified) | -7 | -3 | 0.1 | -9.8* | -19 | -33 | 0.049*
COc1ccc(N2CCN(c3c(S(=O)(=O)c4ccccc4)cnc4ccc(OC)cc34)CC2)cc1 | 3 | 1 | -0.7 | . | -10 | 5 | ?
Cc1cc(/C=C2\SC(=Nc3ccc(F)cc3)NC2=O)c(C)n1-c1ccc(S(N)(=O)=O)cc1 | 0 | -155 | -0.2 | 3.3* | -14 | -24 | 0.085
CCOC(=O)c1c(C)nc2c(c1-c1cc(OC)ccc1OC)C(=O)c1ccccc1-2 | -21 | 17 | . | . | 2 | -1 | .
O=C(NNc1nc2c(F)cccc2s1)c1ccc(F)cc1 | -1 | 0 | -0.14 | 0.091 | -6 | 20 | .
O=C(CSc1nnnn1C1CC2CCC1C2)Nc1ccnc2ccccc12 (stereo unspecified) | 0 | 32 | -0.43 | . | -46 | 15 | ?
CC(=O)Nc1ccc(S(=O)(=O)Nc2nc3ccccc3nc2-n2ccc(=NC(=O)c3ccc(F)cc3)cc2)cc1 | -3 | -51 | 0.17 | -0.18 | 5 | 6 | .
CCc1nnc(NC(=O)C2CCN(c3nc(C)cc(C)n3)CC2)s1 | 5 | -24 | . | 2.2* | 18 | 11 | 0.071
COC(=O)c1c(SCC(=O)Nc2ccc(C)c(C)c2)nc(=O)[nH]c1C | . | 10 | 0.18 | . | . | . | .
O=C(Nc1ccccc1)Nc1ccc(F)c([N+](=O)[O-])c1 | 10 | 4 | -1.6 | . | -6 | -3 | ?
COc1cc(C(=O)N2CCN(c3ncnc4sc(C)c(C)c34)CC2)cc(OC)c1OC | 9 | -29 | -1.1 | . | -11 | 2 | 0.077
Cn1c(-c2ccccc2)c(/C=N/NC(=O)c2ccc(O)cc2)c2ccccc21 | . | -39 | -3.4 | . | 1 | . | 0.08

Bioassay records deposited in PubChem BioAssay by several laboratories.
